Experimental data reported in ChEMBL document CHEMBL2163304, “Strynuxlines A and B, alkaloids with an unprecedented carbon skeleton from Strychnos nux-vomica” (J Nat Prod, 2012).

Columns and labels:
Format in all cases: functional, cell-based
SW480 = experiment: Cytotoxicity against human SW480 cells after 48 hrs by MTT assay; settings: SW480, 48 h
Summary of the method: (§1)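 Human tumour cells were seeded in 96-well plates at an initial density of 1 × 10^5 cells/mL. Adherent lines were allowed to attach for 12 h before dosing, and HL-60 suspension cells were seeded just before dosing. Cells were exposed to […], 0.32, 1.6, 8 and 40 μM for 48 h, in triplicate, with cisplatin and paclitaxel as positive controls. Viability was read by MTT and growth curves were plotted.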

MCF7 = experiment: Cytotoxicity against human MCF7 cells after 48 hrs by MTT assay; settings: MCF7, 48 h; summary of the method: as §1
A549 = experiment: Cytotoxicity against human A549 cells after 48 hrs by MTT assay; settings: A549, 48 h; summary of the method: as §1
SMMC-7721 = experiment: Cytotoxicity against human SMMC7721 cells after 48 hrs by MTT assay; settings: SMMC-7721, 48 h; summary of the method: as §1
HL-60 = experiment: Cytotoxicity against human HL60 cells after 48 hrs by MTT assay; settings: HL-60, 48 h; summary of the method: as §1

| Compound | IC50 (SW480) [µM] | IC50 (MCF7) [µM] | IC50 (A549) [µM] | IC50 (SMMC-7721) [µM] | IC50 (HL-60) [µM] |
| --- | --- | --- | --- | --- | --- |
| O=C1C[C@@H]2OCC=C3C[N+]4([O-])CC[C@]56c7ccccc7N1[C@H]5[C@H]2[C@H]3C[C@@H]64 (stereo not given in full) | > 40 | > 40 | > 40 | > 40 | > 40 |
| COc1ccc2c(c1)[C@@]13CCN4CC5=CCO[C@H]6CC(=O)N2[C@H]1[C@H]6[C@H]5C[C@H]43 | > 40 | > 40 | > 40 | > 40 | > 40 |
| COC1=C2CN(C)CC[C@]34C(=O)C[C@@H]2[C@H]2[C@H](CC(=O)N(c5ccccc53)[C@@H]24)OC1 | > 40 | > 40 | > 40 | > 40 | > 40 |
| COc1ccc2c(c1)N1C(=O)C[C@@H]3OCC=C4CN5CC[C@]26[C@@H]5C[C@@H]4[C@@H]3[C@H]16 | > 40 | > 40 | > 40 | > 40 | > 40 |
| COc1cc2c(cc1OC)[C@@]13CC[N+]4([O-])CC5=CCO[C@H]6CC(=O)N2[C@H]1[C@H]6[C@H]5C[C@@H]34 (stereo not given in full) | > 40 | > 40 | > 40 | > 40 | > 40 |
| C/C=C1/CN2CC[C@@]34c5ccccc5N5/C=C6/[C@H]7C[C@@H]8N(CC[C@@]89c8ccccc8N(/C=C(/[C@H]1C[C@H]23)[C@H]54)[C@@H]69)C/C7=C/C [BISNORDIHYDROTOXIFERINE] | > 40 | > 40 | > 40 | > 40 | > 40 |
| COc1cc2c(cc1OC)[C@@]13CCN4CC5=CCO[C@H]6CC(=O)N2[C@H]1[C@H]6[C@H]5C[C@H]43 [BRUCINE] | > 40 | > 40 | > 40 | > 40 | > 40 |
| CN1CC[C@]23C(=O)C[C@H]4C(=CCO[C@H]5CC(=O)N(c6ccccc62)[C@H]3[C@H]54)C1 [ICAJINE] | > 40 | > 40 | > 40 | > 40 | > 40 |
| COc1cc2c(cc1OC)[C@]13CCN4C/C(=C/CO)[C@H](C[C@H]41)C1=CCC(=O)N2[C@@H]13 [ISOBRUCINE] | > 40 | > 40 | > 40 | > 40 | > 40 |
| O=C1CC=C2[C@H]3C[C@@H]4N(CC[C@@]45c4ccccc4N1[C@@H]25)C/C3=C/CO [ISOSTRYCHNINE] | > 40 | > 40 | > 40 | > 40 | > 40 |
| COc1cc2c(cc1OC)[C@@]13CCN(C)CC4=CCO[C@H]5CC(=O)N2[C@H]1[C@H]5[C@H]4CC3=O [NOVACINE] | > 40 | > 40 | > 40 | > 40 | > 40 |
| COc1cc2c(cc1OC)[C@@]13CCN4CC5=CCO[C@H]6CC(=O)N2[C@H]1[C@H]6[C@H]5C[C@]43O [PSEUDOBRUCINE] | > 40 | > 40 | > 40 | > 40 | > 40 |
| O=C1C[C@@H]2OCC=C3CN4CC[C@]56c7ccccc7N1[C@H]5[C@H]2[C@H]3C[C@]46O [PSEUDOSTRYCHNINE] | > 40 | > 40 | > 40 | > 40 | > 40 |
| C[N+]12CC[C@@]34c5ccccc5N5C(=O)C[C@@H]6OCC=C(C1)[C@H](C[C@@H]32)[C@@H]6[C@H]54 (stereo not given in full) [STRYCHNINE METHIODIDE] | > 40 | > 40 | > 40 | > 40 | > 40 |
| O=C1C[C@@H]2OCC=C3CN4CC[C@]56c7ccccc7N1[C@H]5[C@H]2[C@H]3C[C@H]46 [STRYCHNINE] | > 40 | > 40 | > 40 | > 40 | > 40 |
| COc1cc2c3c4n(c2cc1OC)C(=O)C[C@@H]1OCC=C2CN(CC3)C(=O)C[C@@H]2[C@H]41 [STRYNUXLINE A] | 13.3 | 12.2 | 17.1 | 9.4 | 7.15 |
| O=C1C[C@H]2C3=CCO[C@H]4CC(=O)n5c(c(c6ccccc65)CCN1C3)[C@H]42 [STRYNUXLINE B] | 19 | 11.2 | 18.1 | 15.7 | 16.5 |
| CN1CC[C@]23C(=O)C[C@H]4C(=CCO[C@H]5CC(=O)N(c6c(O)cccc62)[C@H]3[C@H]54)C1 [VOMICINE] | > 40 | > 40 | > 40 | > 40 | > 40 |
